# KCNQ1 pot: human KCNQ1 channel potentiation or activation. CHO-K1 KCNQ1, thallium flux FluxOR fluorescence; active compounds read high. B-score at 10 µM. 310,000 compounds, 0.35% hits;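 active = fluorescence ratio B-score, a plate-corrected score, at least three library SD, with initial intensity B-score within 5 SD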
#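 Assay system: CHO-K1 cells stably expressing KCNQ1; Medium: assay buffer with matched DMSO; Also added: K+/Tl+ depolarizing stimulus; Dosing: single dose; Timing: dye 90 min, compound 20 min, room temperature; Measured by: kinetic FluxOR thallium fluorescence, 10-s 1-Hz baseline, 110-s post-stimulus read; Read-out: peak-minus-minimum fluorescence over initial fluorescence, negative-control normalized, B-scored.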
# KCNK9 inh: inhibitors of human KCNK9 two-pore domain potassium channel | Q9NPC2 | HEK293 KCNK9, FluxOR thallium flux fluorescence; active compounds read low | B-score at 10 µM | 310,000 compounds, 1.2% hits | AID 488922;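 active = ratio B-score over 3 SD below the library mean, with starting fluorescence within 5 SD of its mean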;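 also: negative B-score means less thallium flux so channel inhibition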
# Target sequence (Q9NPC2 whole entry, looked up, the tested form may be a part): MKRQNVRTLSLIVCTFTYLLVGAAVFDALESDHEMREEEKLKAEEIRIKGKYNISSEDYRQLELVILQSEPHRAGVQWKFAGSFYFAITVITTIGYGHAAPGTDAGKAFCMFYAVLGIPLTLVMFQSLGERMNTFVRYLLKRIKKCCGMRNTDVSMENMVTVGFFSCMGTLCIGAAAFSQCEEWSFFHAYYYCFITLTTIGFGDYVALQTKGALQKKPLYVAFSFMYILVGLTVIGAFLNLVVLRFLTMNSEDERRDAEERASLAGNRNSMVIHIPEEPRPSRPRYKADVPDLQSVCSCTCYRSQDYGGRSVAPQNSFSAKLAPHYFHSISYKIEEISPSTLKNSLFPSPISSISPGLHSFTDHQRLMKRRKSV
# hERG protect: compounds protecting human hERG from proarrhythmic drug block; Q12809; CHO-hERG, FluxOR thallium flux, dofetilide IC70 present; activation (rescue from dofetilide block), less the hit threshold, % at 10 µM; 310,000 compounds, 0.51% hits; AID 1511;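 active = activation above the mean of controls blocked by dofetilide plus 5 SD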;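 also: thallium influx through hERG after potassium depolarization seen as dye fluorescence rise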
# KCNK3 inh: human KCNK3 channel inhibition, primary screen | O14649 | CHO-KCNK3 thallium flux, FluxOR fluorescence; active compounds read low | B-score at 10 µM | 340,000 compounds, 0.84% hits;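 active = B-score under library mean minus 4 SD, starting fluorescence ratio at most library mean plus 5 SD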;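 also: more negative B-score means stronger inhibition of thallium flux through KCNK3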
# KCNQ1 inh: inhibitors of human KCNQ1 potassium channel | CHO-K1 KCNQ1, FluxOR thallium flux fluorescence; active compounds read high | P51787 | AID 2642 | 310,000 compounds, 1.3% hits | B-score at 10 µM;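 active = compounds whose thallium flux B-score, printed positive for inhibition, exceeds three library SD while starting fluorescence stays within three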;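 also: channel opened by potassium depolarization with thallium stimulus after 20 min compound exposure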
# KCNK9 block conf: human KCNK9 inhibitor confirmation; shares compounds with KCNK9 inh; HEK293 KCNK9 cells, FluxOR thallium flux fluorescence; inhibition, % at 10 µM; 4,900 compounds, 43% hits; AID 492992;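 active = thallium signal inhibited by more than 5 SD of the compound-free buffer control wells, on both duplicate plates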
# Kir21 sel: tests whether KCNK9 modulators also affect mouse Kir2.1. inhibition, % at 10 µM. AID 492993. 4,900 compounds, 4% hits. shares compounds with KCNK9 inh. Kir2.1 cells, FluxOR thallium flux fluorescence;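 active = thallium signal drop more than 5 SD beyond the mean of the no-compound control wells, seen in both duplicate plates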;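 also: signal is fluorescence rise after thallium addition divided by baseline fluorescence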
# HEK293 Tl ctr: non-induced cell nonspecific activity of KCNK9 modulators | 4,900 compounds, 40% hits | shares compounds with KCNK9 inh | inhibition, % at 10 µM | non-induced KCNK9-HEK293, FluxOR thallium flux;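 active = thallium signal drop beyond 5 SD of the untreated control mean, on both duplicate plates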
# Numbers stand for hits; i = inactive; nt = no result given. Rows were chosen to be rich in hits. Some 3.1% of all compounds tested hit in one or more screens of this group.
SMILES,KCNQ1 pot,KCNK9 inh,hERG protect,KCNK3 inh,KCNQ1 inh,KCNK9 block conf,Kir21 sel,HEK293 Tl ctr
COc1ccc(C)cc1NC(=O)C1CCN(S(=O)(=O)c2ccc3c(c2)C(C)(C)C(=O)N3C)CC1,i,i,i,i,i,nt,nt,nt
CCc1ccc(CN2CCCC(C(=O)Nc3ccccc3-c3ccc(OC)cc3)C2)o1 (centres undefined),i,-8.7,i,i,i,i,i,28%
CSc1ccc(C(=O)C2CCCN(C(=O)c3nonc3C)C2)cc1 (centres undefined),i,i,i,i,i,i,i,i
Cc1cccc(C(=O)Nc2sc(-c3ccccc3)cc2C(=O)O)c1,i,i,i,i,i,i,i,i
COCc1ccc(C(=O)N2CCCC(C(=O)c3ccc(SC)cc3)C2)o1 (centres undefined),i,i,i,i,i,i,i,i
CCOc1ccc(NC(=O)COc2ccc(OC)cc2)cc1,i,i,i,i,i,nt,nt,nt
COCCN(CCOc1cc(C)cc(C)c1)Cc1ccc(Cl)cc1,i,i,i,i,i,i,i,i
O=C(NCCCc1ccccc1)c1cccc(NC(=O)C2CCCCC2)c1,nt,nt,nt,i,nt,nt,nt,nt
Cc1ccc(O)c(NC(=O)c2ccco2)c1,i,i,i,i,i,nt,nt,nt
CN(C)C(CNC(C(=O)Nc1ccc(F)cc1)c1ccccc1)c1ccccc1 (centres undefined),i,i,i,i,i,nt,nt,nt
Cc1occc1C(=O)N1CCCC(Nc2ccc(F)c(F)c2)C1 (centres undefined),i,i,i,i,i,nt,nt,nt
CN(C(=O)CSc1nnc(-c2ccc(OC(F)F)cc2)n1N)C1CCS(=O)(=O)C1 (centres undefined),i,i,i,i,i,nt,nt,nt
O=C1OC(Oc2ccccc2)(c2ccccc2)c2ccccc21 (centres undefined),i,-10,i,i,i,52%,i,48%
COc1cccc(N2CCN(S(=O)(=O)c3ccc(-n4cnnn4)cc3)CC2)c1,i,i,i,i,i,nt,nt,nt
COc1ccccc1-n1c(SCC(=O)Nc2cccc(S(N)(=O)=O)c2)nc2ccccc2c1=O,i,-8.4,i,i,i,34%,i,i
CC(NCC(=O)NC(=O)NCCC1=CCCCC1)c1ccc(S(N)(=O)=O)cc1 (centres undefined),nt,nt,nt,i,nt,nt,nt,nt
COC(=O)[C@H](Cc1ccccc1)NC(=O)O[C@H]1C(=O)c2ccc(OC)cc2O[C@@H]1c1ccc2c(c1)OCO2,i,i,i,nt,i,nt,nt,nt
Cc1c(Cl)cccc1NC(=O)CSc1ncnc2c1cnn2CCO,i,i,i,i,i,nt,nt,nt
Nc1nc(-c2cccnc2)nc(N2CCCCC2)n1,i,i,i,i,i,nt,nt,nt
Fc1ccc(Cn2nnnc2C(c2ccc(Cl)cc2)N2CCSCC2)cc1 (centres undefined),i,-9.4,i,i,i,40%,i,44%
O=C(Cn1ccc(NC(=O)OCc2ccccc2)nc1=O)NCc1nc2ccccc2[nH]1,nt,nt,nt,i,nt,nt,nt,nt
CCCC1=C(C(=O)OCC)C(c2cccs2)C(C#N)=C(N)O1 (centres undefined),i,i,i,i,i,nt,nt,nt
O=C(Nc1cccc(S(=O)(=O)N2CCCCCC2)c1)C1CCN(C(=O)c2ccc(F)cc2)CC1,i,i,i,i,i,i,i,i
COc1c(C)cc(C(=O)C2CCCN(C(=O)c3cc(C)on3)C2)cc1C (centres undefined),i,i,i,i,i,nt,nt,nt
COC(=O)c1ccccc1NC(=O)CCC(=O)N1CC(C)Oc2ccc(C)cc21 (centres undefined),i,i,i,i,i,i,i,i
Cc1cc(Cl)ccc1OCCCC(=O)N1CCCc2ccccc21,i,i,i,i,i,i,67%,i
COc1ccc(CN(CCC(c2ccccc2)c2ccco2)C(=O)c2ccco2)cc1 (centres undefined),i,-13,i,i,i,50%,i,29%
CSc1nsc(SCC(=O)Nc2cccc(NC(C)=O)c2)n1,i,i,i,i,i,nt,nt,nt
CCCCNC(=O)c1onc(CSc2ccc(C(C)C)cc2)c1C(=O)O,i,i,i,i,i,i,i,i
